Test results reported in ChEMBL document CHEMBL1138454, “Synthesis and SAR of tolylamine 5-HT6 antagonists” (Bioorg Med Chem Lett, 2009).
Activity calls are given as the source filed them. The calls are words filed in the database; no cut-off is given here.

Assays:
Rattus norvegicus [1] = assay: Reversal of natural forgetting activity in rat assessed as familiar object recognition at 3 mg/kg, ip after 24 hrs; format: functional, organism-based; design: dose 3 mg/kg
Rattus norvegicus [2] = assay: Reversal of natural forgetting activity in rat assessed as familiar object recognition at 10 mg/kg, ip after 24 hrs; format: functional, organism-based; design: dose 10 mg/kg
[3] = Bioavailability in rat; format: ADME, organism-based; details: in vivo
[4] = Clearance in rat; format: ADME, organism-based; details: in vivo
[5] = Volume of distribution at steady state in rat; format: ADME, organism-based; details: in vivo, read-out: Vdss
[6] = Half life in po dosed rat plasma; format: ADME, organism-based
Outline: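 Rat pharmacokinetics; plasma half-life derived from the PO dosing arm.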

[7] = Ratio of drug level in rat brain to plasma; details: brain and plasma
[8] = target: 5-hydroxytryptamine receptor 6 (Rattus norvegicus) (UniProt P31388); assay: Agonist activity at rat recombinant 5HT6 receptor assessed as increase in 5-HT-stimulated cAMP level at 1 uM by ELISA; format: functional
Outline: (§1)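 cAMP accumulation measured by ELISA in cells expressing recombinant rat 5-HT6 receptor. Compound tested alone, without 5-HT, at 1, 3 and 10 µM to look for stimulation. 5-HT used as the stimulating reference.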

[9] = target: 5-hydroxytryptamine receptor 6 (Rattus norvegicus) (UniProt P31388); assay: Agonist activity at rat recombinant 5HT6 receptor assessed as increase in 5-HT-stimulated cAMP level at 3 uM by ELISA; format: functional; outline: as §1
[10] = target: 5-hydroxytryptamine receptor 6 (Rattus norvegicus) (UniProt P31388); assay: Agonist activity at rat recombinant 5HT6 receptor assessed as increase in 5-HT-stimulated cAMP level at 10 uM by ELISA; format: functional; outline: as §1
[11] = target: 5-hydroxytryptamine receptor 6 (Rattus norvegicus) (UniProt P31388); assay: Antagonist activity at rat recombinant 5HT6 receptor assessed as inhibition of 5-HT-stimulated cAMP level by ELISA; format: functional
Outline: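 Cells expressing recombinant rat 5-HT6 receptor were stimulated with 5-HT. Inhibition of the 5-HT-stimulated cAMP accumulation was read by ELISA and expressed as a Kb.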

[12] = target: T1, 5-hydroxytryptamine receptor 1A (Homo sapiens, UniProt P08908); assay: Binding affinity to 5HT1A receptor
T1 sequence (P08908 whole entry): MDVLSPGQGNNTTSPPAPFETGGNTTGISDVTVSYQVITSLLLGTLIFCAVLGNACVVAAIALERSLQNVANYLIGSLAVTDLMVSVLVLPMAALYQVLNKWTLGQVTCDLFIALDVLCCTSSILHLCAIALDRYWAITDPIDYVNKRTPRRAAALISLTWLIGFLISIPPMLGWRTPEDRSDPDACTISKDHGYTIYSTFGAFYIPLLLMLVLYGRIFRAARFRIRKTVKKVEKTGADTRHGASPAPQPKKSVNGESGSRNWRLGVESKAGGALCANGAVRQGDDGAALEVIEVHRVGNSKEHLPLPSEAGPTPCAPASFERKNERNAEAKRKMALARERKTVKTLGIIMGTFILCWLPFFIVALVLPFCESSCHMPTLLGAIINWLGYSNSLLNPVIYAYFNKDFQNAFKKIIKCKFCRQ

[13] = target: 5-hydroxytryptamine receptor 2A (Homo sapiens, UniProt P28223); assay: Binding affinity to 5HT2A receptor
[14] = target: T2, 5-hydroxytryptamine receptor 2C (Homo sapiens, UniProt P28335); assay: Binding affinity to 5HT2C receptor
T2 sequence (P28335 whole entry): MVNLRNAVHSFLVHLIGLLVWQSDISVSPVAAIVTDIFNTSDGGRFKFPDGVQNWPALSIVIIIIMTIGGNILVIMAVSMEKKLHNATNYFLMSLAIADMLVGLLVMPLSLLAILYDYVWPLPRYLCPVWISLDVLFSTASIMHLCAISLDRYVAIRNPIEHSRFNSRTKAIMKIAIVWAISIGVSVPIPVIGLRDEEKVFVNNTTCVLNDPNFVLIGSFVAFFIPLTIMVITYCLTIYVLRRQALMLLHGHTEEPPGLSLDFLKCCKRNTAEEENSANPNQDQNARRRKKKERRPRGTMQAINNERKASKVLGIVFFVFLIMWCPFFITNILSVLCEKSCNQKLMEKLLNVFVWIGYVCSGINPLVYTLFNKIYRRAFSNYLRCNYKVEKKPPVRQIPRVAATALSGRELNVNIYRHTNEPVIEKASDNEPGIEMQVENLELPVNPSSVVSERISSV

Rattus norvegicus [15] = assay: Reversal of natural forgetting activity in rat assessed as novel object recognition at 3 mg/kg, ip after 24 hrs; format: functional, organism-based; design: dose 3 mg/kg
Rattus norvegicus [16] = assay: Reversal of natural forgetting activity in rat assessed as novel object recognition at 10 mg/kg, ip after 24 hrs; format: functional, organism-based; design: dose 10 mg/kg

Sequence of 5-hydroxytryptamine receptor 6 (Rattus norvegicus) (P31388 whole entry): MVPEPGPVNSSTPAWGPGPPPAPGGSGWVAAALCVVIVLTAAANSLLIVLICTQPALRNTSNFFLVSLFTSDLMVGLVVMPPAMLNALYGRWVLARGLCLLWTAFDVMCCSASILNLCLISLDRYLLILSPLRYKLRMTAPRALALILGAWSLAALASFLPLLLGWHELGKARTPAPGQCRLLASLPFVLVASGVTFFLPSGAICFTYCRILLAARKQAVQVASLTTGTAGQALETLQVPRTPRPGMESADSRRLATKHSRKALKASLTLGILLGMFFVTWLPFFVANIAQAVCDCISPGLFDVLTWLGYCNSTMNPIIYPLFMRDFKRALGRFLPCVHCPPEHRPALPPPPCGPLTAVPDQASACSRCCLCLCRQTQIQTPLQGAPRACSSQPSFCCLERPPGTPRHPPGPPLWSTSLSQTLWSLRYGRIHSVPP
Sequence of 5-hydroxytryptamine receptor 2A (P28223 whole entry): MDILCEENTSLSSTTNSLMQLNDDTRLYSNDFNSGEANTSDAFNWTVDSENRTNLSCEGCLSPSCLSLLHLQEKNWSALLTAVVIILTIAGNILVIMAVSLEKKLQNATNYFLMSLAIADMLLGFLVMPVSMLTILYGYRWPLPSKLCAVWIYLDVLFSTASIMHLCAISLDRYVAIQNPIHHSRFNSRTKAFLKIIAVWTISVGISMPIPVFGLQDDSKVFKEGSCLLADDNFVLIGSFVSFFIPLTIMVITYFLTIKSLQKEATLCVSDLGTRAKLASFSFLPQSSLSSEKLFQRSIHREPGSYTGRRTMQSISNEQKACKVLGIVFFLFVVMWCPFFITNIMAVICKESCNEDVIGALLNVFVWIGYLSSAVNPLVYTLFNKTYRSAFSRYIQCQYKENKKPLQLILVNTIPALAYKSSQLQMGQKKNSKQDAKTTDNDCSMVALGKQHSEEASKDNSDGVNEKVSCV

For `Cc1c(O[C@@H](C)c2cccc(F)c2)cccc1C1CCNCC1`, the Activity (Rattus norvegicus [1]) was “Active”, the Activity (Rattus norvegicus [2]) was “Active” and the bioavailability [3] was 90%. It also gave a clearance [4] of 66 mL/min/kg, a Vd [5] of 12 L/kg and a half-life [6] of 5.9 h. The Kp [7] was 23, the Activity [8] was “inactive” and the Activity [9] was “inactive”. The Activity [10] was “inactive”, the Kb [11] was 153 nM and the IC50 [12] was over 1000 nM. The IC50 [13] was over 1000 nM, the IC50 [14] was over 1000 nM and the Activity (Rattus norvegicus [15]) was “Active”. For the same compound, the Activity (Rattus norvegicus [16]) was “Active”.
